Assays:
[1] = molecular target: Beta-1 adrenergic receptor (Homo sapiens) (UniProt P08588); test: Intrinsic activity of compound against beta-1-adrenergic receptor given as percent of maximal heart rate by iv injection of supramaximal doses of isoprenaline (IPR); assay type: functional, organism-based; conditions: Felis catus
Felis catus = species: Felis catus; test: Antagonistic effect of compound on peripheral vascular resistance was measured as KB in cats; assay type: functional
Outline: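 Reserpinized (5 mg/kg, 18 h prior), pentobarbital-anesthetized, vagotomized, ventilated cats. One hind leg perfused with the animal's own blood via the femoral artery at a constant flow above 10 mL/min; resistance read as perfusion pressure. Compound infused iv for 10 min in five stepwise concentrations, each followed by ia isoprenaline at about 80%-maximal dose. KB assumes competitive antagonism.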

[2] = molecular target: Beta-1 adrenergic receptor (Homo sapiens) (UniProt P08588); test: Agonistic effect of compound against beta-1-adrenergic receptor given as geometric mean (KA) of effect on heart rate; assay type: functional; conditions: Felis catus
Outline: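 Cats of either sex (2.6–3.2 kg), starved 24 h, given reserpine 5 mg/kg 18 h before; pentobarbital 30 mg/kg ip, then 0.1 mg/min/kg infusion; ventilated, bilaterally vagotomized. Heart rate triggered from carotid pressure. Compound infused iv for 10 min at 1.0 mL/min in five rising concentrations. KA taken as the dose giving a semimaximal heart-rate increase.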

Chain of Beta-1 adrenergic receptor (Homo sapiens) (P08588 whole entry, looked up, the tested form may be a part): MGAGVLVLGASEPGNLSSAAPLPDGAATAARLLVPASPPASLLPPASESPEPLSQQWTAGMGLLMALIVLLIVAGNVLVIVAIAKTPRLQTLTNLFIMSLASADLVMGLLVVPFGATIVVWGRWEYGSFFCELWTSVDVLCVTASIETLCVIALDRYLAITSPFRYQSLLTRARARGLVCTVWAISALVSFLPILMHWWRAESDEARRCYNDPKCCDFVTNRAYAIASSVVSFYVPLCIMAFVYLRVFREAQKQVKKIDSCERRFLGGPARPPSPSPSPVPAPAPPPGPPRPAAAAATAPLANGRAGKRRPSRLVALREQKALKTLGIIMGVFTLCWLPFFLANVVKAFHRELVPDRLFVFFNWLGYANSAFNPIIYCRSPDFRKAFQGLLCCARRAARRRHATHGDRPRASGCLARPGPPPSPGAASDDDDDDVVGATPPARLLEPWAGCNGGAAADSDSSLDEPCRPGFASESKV

Structure (SMILES)	Intrinsic activity [1] [%]	KB (Felis catus) [µM/kg]	KA [2] [µM/kg]
COc1ccc(CCC(O)CNC(C)C)cc1.Cl (stereo unspecified)	4.5	30.8	–
COCc1ccc(CC(O)CNC(C)C)cc1.Cl (stereo unspecified)	–	6.1	–
COCCc1ccc(C(O)CNC(C)C)cc1.Cl (stereo unspecified)	22.5	23.6	0.536
COc1ccc(OCC(O)CNC(C)C)cc1.Cl (stereo unspecified)	81.2	3.42	0.119
COCCc1ccc(OCC(O)CNC(C)C)cc1.Cl (stereo unspecified)	–	0.87	–
Cc1ccc(OCCC(O)CNC(C)C)cc1.Cl (stereo unspecified)	–	1.82	–

— ChEMBL document CHEMBL1121816, “Adrenoceptor blocking agents. Compounds related to metoprolol” (1981)
